# In the library only some 2.4% were active in any assay of this set; here they are far more common.
# STEP inh – inhibitors of human striatal-enriched phosphatase STEP | recombinant STEP, OMFP fluorogenic substrate, fluorescence | inhibition, % at 20 µM | actives 0.25% (n = 360,000);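 active means inhibition at 20 µM, scaled per plate between control wells, above about 37%, limit read from the data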;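 further: 0% = DMSO with enzyme and substrate and 100% = substrate only without enzyme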
#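 material = STEP tyrosine phosphatase | reagent = fluorogenic phosphatase substrate OMFP at 25 µM final | doses = single compound dose of 20 µM, 1% DMSO final | schedule = 20 min reaction, room temperature, in the dark | measured by = fluorescence, 480/540 nm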
# NadD inh – NadD (S. aureus) enzyme inhibition | purified NadD enzyme, colorimetric absorbance read-out | inhibition, % at 20 µM | actives 0.78% (n = 360,000) | AID 602399; in the data active means inhibition above about 26%
# DNMT1 inh – inhibitors of human DNMT1; P26358; DNMT1 molecular beacon, Hinp1I cleavage, fluorescence; inhibition (reported as % activation of signal), % at 10 µM; actives 0.83% (n = 360,000); AID 588458; in the data active means inhibition above about 50%
# SUMO1 PPI mod – alters human SUMO1 binding to SIM partners; inhibition, % at 20 µM; AID 602429; SUMO1 binding to a labelled peptide, TR-FRET, 1 h; actives 0.33% (n = 360,000); P63165; in the data active means inhibition above about 37%
# Target sequence (P63165 whole entry, looked up): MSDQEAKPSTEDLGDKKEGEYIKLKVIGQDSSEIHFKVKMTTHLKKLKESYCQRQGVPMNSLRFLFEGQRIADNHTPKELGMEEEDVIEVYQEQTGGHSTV
# Scp1 inh – Scp-1 (human) phosphatase inhibition; AID 493091; inhibition, % at 20 µM; Q9GZU7; Recombinant Scp1, phosphopeptide, malachite green phosphate absorbance; actives 0.88% (n = 340,000);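 active means inhibition above about 50% at 20 µM, limit read from the data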;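 further: plate controls were DMSO wells with enzyme for no effect and wells lacking enzyme for full effect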
# Target sequence (Q9GZU7 76-261 limits assumed): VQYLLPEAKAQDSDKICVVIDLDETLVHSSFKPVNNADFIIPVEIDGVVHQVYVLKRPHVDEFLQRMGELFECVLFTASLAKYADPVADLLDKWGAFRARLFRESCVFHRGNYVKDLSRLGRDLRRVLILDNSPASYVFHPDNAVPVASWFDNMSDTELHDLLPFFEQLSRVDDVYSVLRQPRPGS
#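 Assay system: SCP-1 catalytic fragment, aa 76-261 | Buffer or medium: Tris acetate buffer pH 5.5 with MgCl2 and Tween-20 | Compound: One concentration, 20 µM, with 1.0% DMSO | Also added: Phospho 17-mer peptide substrate | Signal: Absorbance at 630 nm | Incubation: 45 min enzyme reaction at room temperature | Measure: % inhibition of SCP-1 phosphate liberation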
# LMPTP block – blocks human LMPTP phosphatase; inhibition, % at 20 µM; AID 651560; P24666; actives 0.22% (n = 360,000); recombinant LMPTP-A, OMFP fluorogenic substrate, fluorescence intensity;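 active means compounds that cut the enzyme signal by at least half of the control window in the single-dose screen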;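 further: plate controls were DMSO wells with enzyme plus substrate for no effect and substrate without enzyme for full effect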
# Target sequence (P24666 whole entry, looked up): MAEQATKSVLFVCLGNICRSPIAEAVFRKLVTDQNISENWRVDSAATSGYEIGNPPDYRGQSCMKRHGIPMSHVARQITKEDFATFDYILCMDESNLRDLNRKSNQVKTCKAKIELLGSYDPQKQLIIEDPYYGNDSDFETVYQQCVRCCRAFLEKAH
#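 test system = LMPTP-A | amount = 0.625 nM LMPTP-A final | reagent = fluorogenic phosphatase substrate OMFP at 400 µM final | incubation = 50 min at room temperature | benchmarks = no-enzyme low control, uninhibited high control | medium = Bis-Tris pH 6.0, DTT, detergent | signal = fluorescence intensity of OMFP turnover product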
# STEP inh conf – confirmation of human STEP phosphatase inhibitors. shares compounds with STEP inh. recombinant STEP, OMFP fluorogenic substrate, fluorescence. inhibition, % at 20 µM. actives 32% (n = 520). AID 623866; call rule not given here;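 further: 0% = enzyme with substrate plus DMSO and 100% = substrate without enzyme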
# * marks the source's active call; other numbers are inactive results; nt = no result given.
SMILES,STEP inh,NadD inh,DNMT1 inh,SUMO1 PPI mod,Scp1 inh,LMPTP block,STEP inh conf
CCOc1ccc(NC(=O)CN(C)S(=O)(=O)c2cccc3cccnc23)cc1,0,0,6,0,0,1,nt
CCn1c(O)c(N=NC(=O)c2ccc(CSc3nncn3C)cc2)c2ccccc21,-1,9,-1,-21,4,1,nt
COc1ccccc1NC(=O)CCS(=O)(=O)c1ccc2c(c1)NC(=O)C(C)S2 (stereo unspecified),62*,-2,1,0,-9,-1,1
Cc1ccc(NC(=O)COCC(=O)Nc2ccc(C)cc2)cc1,0,5,3,2,4,0,nt
CCN(CC)C(=N)/C(C#N)=N/Nc1ccc(C)cc1,3,2,-2,-9,2,1,nt
O=c1[nH]c2ccccc2cc1CN(Cc1ccco1)S(=O)(=O)c1ccccc1,5,-3,4,-1,12,3,nt
N#CCCN(Cc1ccccc1)C(c1ccnc2ccccc12)c1nnnn1-c1ccc2c(c1)OCCO2 (stereo unspecified),nt,9,nt,3,nt,3,nt
O=C1N=C(N2CCOCC2)S/C1=C\c1cccnc1,-4,-5,1,-5,-3,-1,nt
CC(C)(CNC(=O)c1ccccc1NS(C)(=O)=O)N1CCCCC1,-2,6,1,-1,-4,-2,nt
COC(=O)c1ccc(COC(=O)CCc2nc(-c3ccccc3)c(-c3ccccc3)o2)cc1,38*,10,-10,0,-13,4,-5
C=CCOc1ccc(Br)cc1CNC(C)(C)C,1,10,5,-2,-7,2,nt
O=C(CCC(=O)NCCCc1ccccc1)NCCCc1ccccc1,119*,-3,-1,0,-3,-2,15
O=C(N/N=C/c1ccc2c(c1)OCO2)c1cc2ccccc2o1,-2,-6,6,0,-1,-1,nt
CC(=O)Nc1ccc(N/C(C)=C/C(=O)c2cccnc2)cc1,2,5,5,-3,-1,-1,nt
CCN1CCN(C(=S)c2ccc(Cl)cc2)CC1,95*,2,1,-1,-5,0,63*
O=C(NN=Cc1ccccc1O)c1cccc([N+](=O)[O-])c1,59*,0,36,38,97*,82*,100*
Cc1ccc(S(=O)(=O)N2CCCCC2)cc1NC(=O)c1ccc(=O)[nH]c1,54*,1,10,12,nt,54*,66*
C=CCNc1ncnc2c1ncn2[C@H]1CN(C2CCCC2)C[C@@H](CO)O1,0,-5,3,-3,nt,-1,nt
CS(=O)(=O)N(Cc1ccc(C(=O)NCCSc2ccccn2)cc1)c1ccccc1,44*,0,3,3,-2,0,-4
Nc1ccc(Br)c2c1C(=O)c1ccccc1C2=O,nt,nt,nt,nt,-7,nt,nt
Cn1cc(P(=O)(N2CCOCC2)N2CCOCC2)cc1P(=S)(N1CCOCC1)N1CCOCC1,62*,-2,0,-1,-7,-1,23
COCCN(C(=O)CSc1nnc(-c2ccccc2F)n1N)c1c(N)n(Cc2ccccc2)c(=O)[nH]c1=O,2,-2,2,-1,7,0,nt
COc1ccc(OC)c(C(=O)c2ccccn2)c1,95*,-7,-13,2,-12,-1,12
CCOCCCNC(=S)NC1CC2CCC(C1)N2Cc1ccccc1 (stereo unspecified),55*,-8,0,2,-3,1,25
CCN1CCN(C(=S)c2ccc(SC)cc2)CC1,67*,-2,1,-1,-13,0,6
SMILES,STEP inh,NadD inh,DNMT1 inh,SUMO1 PPI mod,Scp1 inh,LMPTP block,STEP inh conf
Cc1ccc(NS(=O)(=O)c2cccc3nsnc23)cc1,2,-3,0,-33,0,-1,nt
COc1ccc(-c2csc(NC(C)c3nc4cc(C(F)(F)F)ccc4n3CCOCCO)n2)cc1 (stereo unspecified),44*,5,-19,1,-1,3,15
CCN(CC)S(=O)(=O)c1ccc2oc(C(=O)NCc3ccc(C)cc3)c(C)c2c1,61*,-10,-5,2,-10,2,27
CCCCN(C(=O)Cc1cccc(F)c1)c1c(N)n(CCC)c(=O)[nH]c1=O,0,7,2,2,0,0,nt
Cc1ccc(NC(=O)CCn2c(=S)oc3ccccc32)cc1F,48*,-3,42,11,25,36,38*
COc1cccc(CNC(=O)CSc2nnc3c(n2)[nH]c2ccc(C)cc23)c1,-2,0,10,-2,-1,-1,nt
CC(=O)c1sc(NC(=O)c2ccc(F)c(F)c2)nc1C,58*,14,1,-10,44,42,16
N#CNc1nc(O)cc(=O)[nH]1,98*,0,1,16,49,87*,63*
NC1=NC[C@H](Cc2ccccc2)N1CCc1cccc(F)c1,70*,0,-35,74*,9,17,17
O=C(Nc1ccc(OC(F)(F)F)cc1)C1CCCN(S(=O)(=O)c2cccnc2)C1 (stereo unspecified),39*,1,-1,1,-3,1,3
N/C(=N\OC(=O)c1cccc2ccccc12)c1cccc([N+](=O)[O-])c1,62*,-7,43,-7,49,10,24*
S=c1[nH]nc(-c2cccnc2)n1/N=C/c1ccccc1,49*,2,-1,-2,-5,0,7
FC(F)(F)Oc1ccc(NC(=S)NCCCN2CCOCC2)cc1,41*,-3,10,4,-8,-2,30
COc1cc2c(cc1OC)C(C(=O)O)C(c1ccc(C)o1)N(C)C2=O (stereo unspecified),56*,0,-1,2,-4,0,12
CCOC(=O)N1CCC(N2Cc3cccc(C(=O)Nc4ccc(N(CC)CC)cc4C)c3C2=O)CC1,1,6,-3,-5,-2,1,nt
O=C(N/N=C/c1ccccn1)c1ccc(Br)cc1,72*,2,1,-6,-12,-1,3
CCOc1cc(NC(=O)C2CC2)c(OCC)cc1NC(=O)CCn1nnc2ccccc21,63*,-1,11,-1,32,0,-10
CC12CCC(C(=O)N/N=C/c3ccc(O)cc3)(OC1=O)C2(C)C (stereo unspecified),1,-7,2,-2,11,-1,nt
O=C1CCCc2c1sc1nc3n(c(=O)c21)CCCCC3,45*,-1,7,-21,-11,0,-10

# Assay outcomes (PubChem BioAssay)
